Measured values taken from publication PMC3355950 (The Journal of Neuroscience, 2012).

Tests used:
Assay in all cases: Two-electrode voltage-clamp recordings, Xenopus oocytes
Assay type in all cases: cell-based
GluN1/2A-(2D D1) = GluN1/2A-(2D D1) (Rattus norvegicus, UniProt P35439+Q00959, A414R/D421P/DELINS438-452SQLNRTHSPPPDAPRPE/E427G/E790M/G786D/I408V/I422A/K454R/K466R/K472G/L425I/M788I/N404Q/N432D/N490D/N491G/P770R/Q766H/Q774P/R469H/S407T/S468A/S538A/T426S/T433S/T474S/T793R/T797S/V409A/V430I/V471I/V489I/V501F/V506D/V509I/V521I/V783L); details: 100 μM glutamate plus 30 μM glycine
GluN1/GluN2A E789A = GluN1/GluN2A E789A (Rattus norvegicus, UniProt P35439+Q00959, E789A); details: 100 μM glutamate + 3 μM glycine
GluN1/2A-(2D M1M2M3) = GluN1/2A-(2D M1M2M3) (Rattus norvegicus, UniProt P35439+Q00959, A555P/A572T/A593R/A604S/F553Y/F579L/F658Y/G610A/H595G/I567T/I571V/K590T/K623R/L565C/N587S/P597S/Q620E/S556A/S569V/S598T/S632L/V575I); details: 100 μM glutamate plus 30 μM glycine; vs GluN1/GluN2A
GluN1/2D-(2A S1) = GluN1/2D-(2A S1) (Rattus norvegicus, UniProt P35439+Q62645, A432V/A445I/A493S/A563S/D455N/D515N/D531V/DELINS461-477KFVKINNSTNEGMNV/F526V/G450E/G497K/G516N/H494R/I448L/I453V/I496V/I514V/I534V/I546V/P444D/R437A/R479K/R491K/S449T/S456T/S499T/T430S/V431I); details: 100 μM glutamate + 3 μM glycine; N.E. = no effect at 10 μM TCN-201
In short: (§1)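 cRNA from linearized constructs injected into female Xenopus laevis oocytes. Two-electrode voltage clamp done 3–4 d later at 23°C, holding at −40 mV, in 90 NaCl, 1 KCl, 10 HEPES, 0.5 BaCl₂, 0.01 EDTA (mM), pH 7.4. […] Max inhibition is (control − residual at saturating compound)/control.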

GluN1/GluN2A L777A = GluN1/GluN2A L777A (Rattus norvegicus, UniProt P35439+Q00959, L777A); details: 100 μM glutamate + 3 μM glycine
GluN1/GluN2A E790M = GluN1/GluN2A E790M (Rattus norvegicus, UniProt P35439+Q00959, E790M); details: 100 μM glutamate + 3 μM glycine
[1] = target: GluN1 F754A co-expressed with GluN2A (Rattus norvegicus, UniProt P35439+Q00959, F754A); details: 100 μM glutamate + 3 μM glycine
GluN1/2D-(2A S2) = GluN1/2D-(2A S2) (Rattus norvegicus, UniProt P35439+Q62645, A747T/D725Y/D811G/E700D/E740D/H791Q/I813M/K706R/K717R/K766R/K779Y/L705F/L808V/M763K/M815E/P736R/P799Q/Q699H/Q701Y/Q744S/R693K/R737G/R765G/R795P/R818T/S688T/S721N/S728Q/S822T/T686Q/T743V/T783S/V731T/V780I/Y702S/Y733F); details: 100 μM glutamate + 3 μM glycine
In short: as §1

GluN1/GluN2A M788I = GluN1/GluN2A M788I (Rattus norvegicus, UniProt P35439+Q00959, M788I); details: 100 μM glutamate + 3 μM glycine
GluN1/GluN2A V783S = GluN1/GluN2A V783S (Rattus norvegicus, UniProt P35439+Q00959, V783S); details: 100 μM glutamate + 3 μM glycine
GluN1/GluN2A M788A = GluN1/GluN2A M788A (Rattus norvegicus, UniProt P35439+Q00959, M788A); details: 100 μM glutamate + 3 μM glycine
GluN1/GluN2A T793R = GluN1/GluN2A T793R (Rattus norvegicus, UniProt P35439+Q00959, T793R); details: 100 μM glutamate + 3 μM glycine
GluN1/GluN2B = GluN1/GluN2B (Rattus norvegicus, UniProt P35439+Q00960); details: 100 μM glutamate + 3 μM glycine; N.E. = no effect at 10 μM TCN-201
GluN1/GluN2A L780A = GluN1/GluN2A L780A (Rattus norvegicus, UniProt P35439+Q00959, L780A); details: 100 μM glutamate + 3 μM glycine
GluN1/GluN2A = GluN1/GluN2A (Rattus norvegicus, UniProt P35439+Q00959); details: for Schild slope / pA2 (Schild plot): 100 μM glutamate
[2] = target: GluN1 I519A co-expressed with GluN2A (Rattus norvegicus, UniProt P35439+Q00959, I519A); details: 100 μM glutamate + 3 μM glycine
[3] = 100 μM glutamate + 1 μM glycine
[4] = 100 μM glutamate + 30 μM glycine

GluN1/GluN2B, sequence (Q00960 27-1482, other chains not shown): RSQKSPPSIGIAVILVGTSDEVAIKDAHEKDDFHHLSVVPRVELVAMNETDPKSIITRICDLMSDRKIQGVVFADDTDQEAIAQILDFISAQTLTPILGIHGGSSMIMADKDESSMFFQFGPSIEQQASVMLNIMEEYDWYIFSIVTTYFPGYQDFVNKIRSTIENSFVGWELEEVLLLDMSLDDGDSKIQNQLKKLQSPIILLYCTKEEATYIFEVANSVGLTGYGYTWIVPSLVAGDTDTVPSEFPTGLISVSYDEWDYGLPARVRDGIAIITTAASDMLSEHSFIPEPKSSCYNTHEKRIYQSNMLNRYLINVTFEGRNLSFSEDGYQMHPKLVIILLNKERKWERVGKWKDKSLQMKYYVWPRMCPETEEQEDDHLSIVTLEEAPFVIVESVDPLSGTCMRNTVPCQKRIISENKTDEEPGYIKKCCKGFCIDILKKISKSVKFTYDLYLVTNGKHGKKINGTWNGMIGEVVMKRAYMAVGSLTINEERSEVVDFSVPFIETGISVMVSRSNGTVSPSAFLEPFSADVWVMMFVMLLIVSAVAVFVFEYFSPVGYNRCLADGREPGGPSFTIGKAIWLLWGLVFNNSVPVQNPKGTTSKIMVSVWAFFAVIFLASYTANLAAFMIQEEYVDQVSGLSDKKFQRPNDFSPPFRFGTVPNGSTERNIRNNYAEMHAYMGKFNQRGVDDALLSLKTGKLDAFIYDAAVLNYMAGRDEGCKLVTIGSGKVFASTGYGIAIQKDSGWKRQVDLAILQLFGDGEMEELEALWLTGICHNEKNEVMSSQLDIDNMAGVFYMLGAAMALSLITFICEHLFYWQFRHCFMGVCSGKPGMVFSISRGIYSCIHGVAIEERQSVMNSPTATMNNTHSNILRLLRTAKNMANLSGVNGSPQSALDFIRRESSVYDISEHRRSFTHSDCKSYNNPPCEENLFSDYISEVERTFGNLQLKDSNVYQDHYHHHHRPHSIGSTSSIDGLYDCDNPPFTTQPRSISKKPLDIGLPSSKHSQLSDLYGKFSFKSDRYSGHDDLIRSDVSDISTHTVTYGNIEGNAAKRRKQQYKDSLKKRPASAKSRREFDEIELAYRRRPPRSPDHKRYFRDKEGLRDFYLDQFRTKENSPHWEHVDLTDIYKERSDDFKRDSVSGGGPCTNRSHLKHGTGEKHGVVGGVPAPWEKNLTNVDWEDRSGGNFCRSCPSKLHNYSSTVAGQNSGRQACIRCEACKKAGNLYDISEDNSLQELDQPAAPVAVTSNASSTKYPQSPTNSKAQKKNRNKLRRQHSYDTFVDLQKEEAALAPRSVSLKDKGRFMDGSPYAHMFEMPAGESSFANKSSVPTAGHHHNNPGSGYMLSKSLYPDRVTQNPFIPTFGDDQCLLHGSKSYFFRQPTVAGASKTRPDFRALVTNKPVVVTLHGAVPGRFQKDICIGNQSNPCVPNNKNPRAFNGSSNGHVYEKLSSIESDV

In the case of `O=C(NNC(=O)c1ccc(CNS(=O)(=O)c2ccc(F)c(Cl)c2)cc1)c1ccccc1` [TCN-201, 3-chloro-4-fluoro-N-[(4-[(2-(phenylcarbonyl)hydrazino)carbonyl]phenyl)methyl]-benzenesulfonamide], the “Inhibition by 3 μM TCN-201” value (GluN1/2A-(2D D1)) is reported as “eliminated TCN-201 inhibition”, the “TCN-201 activity Max. % inhibition” value (GluN1/GluN2A E789A) is reported as 96 ± 1% and the “TCN-201 activity nH” value (GluN1/GluN2A E789A) is reported as 1.4. For the same compound, the “Inhibition by 3 μM TCN-201” value (GluN1/2A-(2D M1M2M3)) was “did not reduce inhibition”, the “TCN-201 activity IC50” value (GluN1/2D-(2A S1)) was “did not introduce TCN-201 sensitivity and N.E” and the “TCN-201 activity Max. % inhibition” value (GluN1/GluN2A L777A) was 98 ± 1%. For the same compound, the “TCN-201 activity nH” value (GluN1/GluN2A L777A) was 1.2, the “TCN-201 activity Max. % inhibition” value (GluN1/GluN2A E790M) was 90 ± 3% and the “TCN-201 activity nH” value (GluN1/GluN2A E790M) was 1.4. The “TCN-201 activity Max. % inhibition” value [1] was 98 ± 1%, the “TCN-201 activity nH” value [1] was 1.4 and the “TCN-201 activity Max. % inhibition” value (GluN1/2D-(2A S2)) was 91 ± 4%. The “TCN-201 activity nH” value (GluN1/2D-(2A S2)) was 2.1, the “TCN-201 activity Max. % inhibition” value (GluN1/GluN2A M788I) was 79 ± 3% and the “TCN-201 activity nH” value (GluN1/GluN2A M788I) was 1.3. The “TCN-201 activity Max. % inhibition” value (GluN1/GluN2A V783S) was 89 ± 3%, the “TCN-201 activity nH” value (GluN1/GluN2A V783S) was 1.4 and the “TCN-201 activity Max. % inhibition” value (GluN1/GluN2A M788A) was 90 ± 3%. The “TCN-201 activity nH” value (GluN1/GluN2A M788A) was 1.4, the “TCN-201 activity Max. % inhibition” value (GluN1/GluN2A T793R) was 94 ± 2% and the “TCN-201 activity nH” value (GluN1/GluN2A T793R) was 2.2. The “TCN-201 activity IC50” value (GluN1/GluN2B) was “did not inhibit and N.E”, the “Response, % of control at 10 μM TCN-201” value (GluN1/GluN2A L780A) was 67% of control at 10 μM TCN-201 and the “TCN-201 activity Max. % inhibition” value (GluN1/GluN2A; [3]) was 100 ± 1%. The “TCN-201 activity nH” value (GluN1/GluN2A; [3]) was 1.2, the “TCN-201 activity nH” value (GluN1/GluN2A; 100 μM glutamate + 3 μM glycine) was 1.5 and the “TCN-201 activity Max. % inhibition” value (GluN1/GluN2A; [4]) was 73 ± 2%. The “TCN-201 activity nH” value (GluN1/GluN2A; [4]) was 2.2, the Schild slope (GluN1/GluN2A; agonist D-cycloserine) was 0.90 and the “pA2 (Schild plot)” value (GluN1/GluN2A; agonist D-cycloserine) was 7.39. The Schild slope (GluN1/GluN2A; agonist D-serine) was 0.79, the “pA2 (Schild plot)” value (GluN1/GluN2A; agonist D-serine) was 7.39 and the Schild slope (GluN1/GluN2A; agonist glycine) was 0.87. For the same compound, the “allosteric constant α” value (GluN1/GluN2A; global nonlinear regression of glycine concentration-response data) was 0.0025, the “Maximal increase in glycine EC50 (1/α)” value (GluN1/GluN2A; implied by α = 0.0025) was 400 fold and the “TCN-201 activity Max. % inhibition” value [2] was 80 ± 2%. For the same compound, the “TCN-201 activity nH” value [2] was 1.9.
